The results in this text go back to ChEMBL document CHEMBL4725305, “Optimizing the aryl-triazole of cjoc42 for enhanced gankyrin binding and anti-cancer activity” (Bioorg Med Chem Lett, 2020).

As a reminder, the pIC50 is the IC50 on a negative log10 scale, so that one unit is a factor of ten.

The target in assay [1] is T1, 26S proteasome non-ATPase regulatory subunit 10 (Homo sapiens) (UniProt O75832).
T1 sequence (whole entry): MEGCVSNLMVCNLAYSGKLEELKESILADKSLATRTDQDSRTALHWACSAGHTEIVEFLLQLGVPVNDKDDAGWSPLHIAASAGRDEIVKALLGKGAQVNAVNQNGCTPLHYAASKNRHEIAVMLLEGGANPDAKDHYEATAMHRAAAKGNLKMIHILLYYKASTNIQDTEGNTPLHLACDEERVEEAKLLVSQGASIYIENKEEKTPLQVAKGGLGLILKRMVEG
Briefly: Binding affinity to gankyrin (unknown origin) assessed as increase in melting temperature at 300 uM by thermal shift assay. The essentials:
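Gankyrin (20 μM) incubated with test compound at 300 μM in protein thermal shift assay; denaturation temperature (T_m) measured and ΔT_m taken relative to protein without ligand. Vehicle control 5% DMSO; cjoc42 at 300 μM as reference control. Each compound tested in triplicate.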

The target in assay [2] is T1, 26S proteasome non-ATPase regulatory subunit 10 (Homo sapiens). Briefly: Potency index, ratio of change in melting temperature of Cjoc42 to change in melting temperature of compound for binding affinity to gankyrin (unknown origin) assessed as increase in melting temperature at 300 uM by thermal shift assay. The essentials:
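Gankyrin (20 μM) with compound at 300 μM in thermal shift assay, run in triplicate; ΔT_m of each compound compared with that of cjoc42 (300 μM) tested in parallel as positive control; 5% DMSO vehicle.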

For assay [3], the system named is A549. Briefly: Cytotoxicity against human A549 cells assessed as reduction in cell viability incubated for 48 hrs by MTT assay. The class given is functional, cell-based. The settings on record: A549, 48 h. The essentials:
(§1)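 A549 and MDA-MB-231 cells incubated 24 h before drug addition, then exposed to compound for 48 h at 37 °C, 5% CO2; proliferation read by MTT assay and IC50 derived; tested up to 100 μM.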
In general terms: Tetrazolium dyes change colour on reduction, which living cells bring about.

For assay [4], the system named is HepG2. Nature of the assay: Cytotoxicity against human HepG2 cells assessed as reduction in cell viability incubated for 72 hrs by MTT assay. It is filed as functional, cell-based. Particulars: HepG2, 72 h. The essentials: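 Hep3B and HepG2 cells incubated 24 h before drug addition, then exposed to compound for 72 h at 37 °C, 5% CO2; proliferation read by MTT assay and IC50 derived; tested up to 100 μM.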

In assay [5] the test system is Hep3B. Nature of the assay: Cytotoxicity against human Hep3B cells assessed as reduction in cell viability incubated for 72 hrs by MTT assay.
The test system of assay [6] is MDA-MB-231. Briefly: Cytotoxicity against human MDA-MB-231 cells assessed as reduction in cell viability incubated for 48 hrs by MTT assay. It is filed as functional, cell-based. Particulars: MDA-MB-231, 48 h. The essentials: as §1

pIC50: −log10 of the molar value. Activity calls are given as the source filed them. The calls are words filed in the database; no cut-off is given here.

With `Cc1ccc(S(=O)(=O)OCCCc2cn(-c3ccccc3C(F)(F)F)nn2)cc1`, the result in assay [1] was Active.
The same measure, in the same setting: the result for `Cc1ccc(S(=O)(=O)OCCCc2cn(-c3ccc(F)cc3)nn2)cc1` reads “inactive”; that for `CCc1ccccc1-n1cc(CCCOS(=O)(=O)c2ccc(C)cc2)nn1`, “inactive”.
In the case of `N#Cc1cccc(-n2cc(CCCOS(=O)(=O)c3ccc(-c4ccccc4)cc3)nn2)c1`, the result in assay [1] was inactive.
Still for that read-out and setting: the entry for `Cc1ccc(S(=O)(=O)OCCCc2cn(-c3cccc(C)c3)nn2)cc1` is “Active”; for `Cc1ccc(S(=O)(=O)OCCCc2cn(-c3ccccc3F)nn2)cc1` it is “inactive”.
As to `Cc1ccc(S(=O)(=O)OCCCc2cn(-c3ccccc3C#N)nn2)cc1`, in assay [1], the outcome was inactive.
The same measure, in the same setting: the entry for `Cc1ccc(S(=O)(=O)OCCCc2cn(-c3ccc(C#N)cc3)nn2)cc1` is “inactive”; for `N#Cc1cccc(-n2cc(CCCOS(=O)(=O)c3ccc(I)cc3)nn2)c1` it is “inactive”.
On to `Cc1ccc(S(=O)(=O)OCCCc2cn(-c3cccc(F)c3)nn2)cc1`, for which the Ratio in assay [2] came out at 5. Moreover, the outcome in assay [1] was Active. Moreover, the pIC50 in assay [3] is less than 4.00; in assay [4], 4.21; in assay [5] it was 4.09; in assay [6], less than 4.00.
For `COC(=O)c1ccc(-n2cc(CCCOS(=O)(=O)c3ccc(C)cc3)nn2)cc1`, the pIC50 in assay [3], in assay [4], in assay [5] and in assay [6] was less than 4.00 each time.
For the compound `Cc1ccc(S(=O)(=O)OCCCc2cn(-c3ccccc3-c3ccccc3)nn2)cc1`, the outcome in assay [1] was Active.
The same measure, in the same setting: the result for `Cc1ccc(S(=O)(=O)OCCCc2cn(-c3ccccn3)nn2)cc1` reads “inactive”.
In the case of `Cc1ccc(S(=O)(=O)OCCCc2cn(-c3cccc(Br)c3)nn2)cc1`, in assay [1], the result was Active.
Regarding `Cc1ccc(S(=O)(=O)OCCCc2cn(-c3ccc(C(F)(F)F)cc3)nn2)cc1`, the outcome in assay [1] was Active. Also, the pIC50 in assay [3] is less than 4.00; in assay [4] it was 4.37; in assay [5], 4.37; in assay [6] it was less than 4.00.
In the case of `Cc1ccc(S(=O)(=O)OCCCc2cn(-c3ccc(Br)cc3)nn2)cc1`, the outcome in assay [1] was Active.
As for `Cc1ccc(S(=O)(=O)OCCCc2cn(-c3cccc(C(F)(F)F)c3)nn2)cc1`, the result in assay [1] was Active.
The same measure, in the same setting: the entry for `COc1ccc(-n2cc(CCCOS(=O)(=O)c3ccc(I)cc3)nn2)cc1` is “inactive”; for `COc1ccc(-n2cc(CCCOS(=O)(=O)c3ccc(-c4ccccc4)cc3)nn2)cc1` it is “inactive”; for `Cc1ccc(S(=O)(=O)OCCCc2cn(-c3ccc(-c4ccccc4)cc3)nn2)cc1` it is “inactive”.
On to `COC(=O)c1ccc(-n2cc(CCCOS(=O)(=O)c3ccc(-c4ccccc4)cc3)nn2)cc1`, for which the pIC50 in assay [5] was 4.59.
`Cc1ccc(S(=O)(=O)OCCCc2cn(-c3ccc(I)cc3)nn2)cc1`: in assay [1], the result was inactive.
As to `COc1ccc(-n2cc(CCCOS(=O)(=O)c3ccc(C)cc3)nn2)cc1`, the result in assay [1] was Active. In addition, the pIC50 in assay [3] is 4.13; in assay [4], less than 4.00; in assay [5], less than 4.00; in assay [6] it was 4.14.
With `Cc1ccc(S(=O)(=O)OCCCc2cn(-c3ccccc3C)nn2)cc1`, in assay [1], the outcome was Active.
Regarding `COC(=O)c1ccccc1-n1cc(CCCOS(=O)(=O)c2ccc(C)cc2)nn1`, the outcome in assay [1] was inactive.
On the same count and under the same terms, the entry for `COc1cccc(-n2cc(CCCOS(=O)(=O)c3ccc(C)cc3)nn2)c1` is “Active”.
In the case of `Cc1ccc(S(=O)(=O)OCCCc2cn(-c3nccs3)nn2)cc1`, the result in assay [1] was inactive.
For the compound `Cc1ccc(S(=O)(=O)OCCCc2cn(-c3cccnc3)nn2)cc1`, the outcome in assay [1] was inactive.
The same measure, in the same setting: the entry for `CCc1ccc(-n2cc(CCCOS(=O)(=O)c3ccc(C)cc3)nn2)cc1` is “inactive”; for `CCc1cccc(-n2cc(CCCOS(=O)(=O)c3ccc(C)cc3)nn2)c1` it is “Active”.
As to `Cc1ccc(S(=O)(=O)OCCCc2cn(-c3ccncc3)nn2)cc1`, the outcome in assay [1] was inactive.
Same read-out and setting: the result for `Cc1ccc(S(=O)(=O)OCCCc2cn(-c3ccc(C(C)C)cc3)nn2)cc1` reads “inactive”.
Regarding `Cc1ccc(-n2cc(CCCOS(=O)(=O)c3ccc(C)cc3)nn2)cc1`, the Ratio in assay [2] stood at 3. Besides, the result in assay [1] was Active. Moreover, the pIC50 is 4.10 in assay [3], less than 4.00 in assay [4], less than 4.00 in assay [5] and 4.44 in assay [6].
Consider `COc1ccccc1-n1cc(CCCOS(=O)(=O)c2ccc(C)cc2)nn1`, for which the result in assay [1] was Active.
As for `Cc1ccc(S(=O)(=O)OCCCc2cn(-c3cccc(C#N)c3)nn2)cc1`, the Ratio in assay [2] came to 6. Also, the result in assay [1] was Active. Moreover, the pIC50 in assay [3] is less than 4.00; in assay [4] it was less than 4.00; in assay [5], 4.35; in assay [6] it was less than 4.00.
Take `Cc1ccc(S(=O)(=O)OCCCc2cn(-c3ccc(Cl)cc3)nn2)cc1`: the result in assay [1] was Active.
